ChEMBL document CHEMBL1268892, “Antidotes to anthrax lethal factor intoxication. Part 1: Discovery of potent lethal factor inhibitors with in vivo efficacy” (Bioorg Med Chem Lett, 2010)
pKi: −log10 of the molar value. Activity calls are given as the source filed them. The rule behind the calls is not given here.

Experiments:
[1] = target: T1, Lethal factor (Bacillus anthracis, UniProt P15917); test: Inhibition of Bacillus anthracis lethal factor assessed as proteolysis using MCA-KKVYPYPME-Dap(Dnp)-NH2 peptide substrate by FRET assay
T1 sequence (P15917 whole entry): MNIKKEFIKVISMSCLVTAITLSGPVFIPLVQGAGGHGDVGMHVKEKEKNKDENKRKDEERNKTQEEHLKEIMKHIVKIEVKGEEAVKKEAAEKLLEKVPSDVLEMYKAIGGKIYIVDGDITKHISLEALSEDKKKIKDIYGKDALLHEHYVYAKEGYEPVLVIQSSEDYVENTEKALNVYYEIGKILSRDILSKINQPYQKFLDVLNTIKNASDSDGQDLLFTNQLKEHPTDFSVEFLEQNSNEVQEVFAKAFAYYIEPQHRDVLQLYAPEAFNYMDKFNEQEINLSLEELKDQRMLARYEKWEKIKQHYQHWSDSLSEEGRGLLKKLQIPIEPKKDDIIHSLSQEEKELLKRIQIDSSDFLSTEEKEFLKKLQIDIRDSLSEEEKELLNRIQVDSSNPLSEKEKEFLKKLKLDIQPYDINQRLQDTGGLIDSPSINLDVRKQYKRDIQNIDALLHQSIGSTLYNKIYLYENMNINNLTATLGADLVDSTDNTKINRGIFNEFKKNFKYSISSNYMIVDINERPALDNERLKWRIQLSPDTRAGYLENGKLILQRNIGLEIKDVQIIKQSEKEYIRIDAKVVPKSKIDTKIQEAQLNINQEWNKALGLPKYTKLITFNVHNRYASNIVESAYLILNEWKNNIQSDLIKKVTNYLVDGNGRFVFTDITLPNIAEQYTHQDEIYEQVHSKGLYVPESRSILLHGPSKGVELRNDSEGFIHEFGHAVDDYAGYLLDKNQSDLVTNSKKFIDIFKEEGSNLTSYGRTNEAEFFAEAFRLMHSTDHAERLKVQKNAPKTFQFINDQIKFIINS
Procedure, shortened: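 Purified LF at 0.5 nM final with 40 μM peptide substrate in 20 mM HEPES pH 7.4, 0.1% Tween-20, 0.5 mg/mL BSA. The reaction was started by adding enzyme and incubated 4 h at 23°C to reach a steady-state rate. Cleavage was read as fluorescence increase (λex 324 nm, λem 395 nm). Ki was fitted to the tight-binding equation. Values are means of three experiments.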

[2] = Lipophilicity, log D of the compound at pH 7.4; format: physicochemical; conditions: buffer
[3] = Solubility of the compound in 50% DNSO/PBS; format: physicochemical; conditions: 50% DMSO/PBS
[4] = system: Rattus norvegicus; test: Inhibition of lethal factor-induced toxicity in Fischer 344 rat assessed as increase in median survival time at 5 mg/kg, iv relative to control; format: functional, organism-based; parameters: dose 5 mg/kg
[5] = system: Rattus norvegicus; test: Inhibition of lethal factor-induced toxicity in Fischer 344 rat assessed as increase in median survival time at 2.5 mg/kg, iv relative to control; format: functional, organism-based; parameters: dose 2.5 mg/kg

| SMILES | pKi [1] | logD [2] | solubility [3] [µg/mL] | inhibition [4] | inhibition [5] |
| --- | --- | --- | --- | --- | --- |
| CO[C@H](C[C@H](CCN1CCCC(Cc2ccc(F)cc2)C1)C(=O)NO)c1ccc(F)cc1 (stereo partly specified) | 7.48 | < 3 | > 5 |  |  |
| CO[C@H](C[C@H](CCN1CCOCC1)C(=O)NO)c1ccc(F)cc1 | 6.46 |  |  |  |  |
| Cc1cc(N[C@H](CCCCNCc2ccc([N+](=O)[O-])cc2)C(=O)NO)cc(C)c1F | 9.52 | < 3 | > 5 |  |  |
| Cc1cc(S(=O)(=O)NCCCC[C@@H](Nc2cc(C)c(F)c(C)c2)C(=O)NO)ccc1F | 8.51 | < 3 | > 5 |  |  |
| Cc1cc(N[C@H](CCCCNCc2ccc(F)cc2)C(=O)NO)cc(C)c1F |  | < 3 | > 5 |  |  |
| Cc1ccc(CNCCCC[C@@H](Nc2cc(C)c(F)c(C)c2)C(=O)NO)cc1 | 9.39 | < 3 | > 5 |  |  |
| Cc1cc(N[C@H](CCCCNCc2ccc(Cl)cc2)C(=O)NO)cc(C)c1F | 8.96 | < 3 | > 5 |  |  |
| CO[C@H](C[C@H](CCN1CCCC1)C(=O)NO)c1ccc(F)cc1 | 6.91 |  |  |  |  |
| Cc1cc(N[C@H](CCCCNCCc2ccc(F)cc2)C(=O)NO)cc(C)c1F |  | < 3 | > 5 |  |  |
| Cc1cc(NC(=O)NCCCC[C@@H](Nc2cc(C)c(F)c(C)c2)C(=O)NO)ccc1F | 8.03 | < 3 | > 5 |  |  |
| CO[C@H](C[C@H](CCN1CCN(CCc2ccccc2)CC1)C(=O)NO)c1ccc(F)cc1 | 6.93 |  |  |  |  |
| Cc1cc(N[C@H](CCCCNCCCc2ccc(F)cc2)C(=O)NO)cc(C)c1F | 8.89 | < 3 | > 5 |  |  |
| CO[C@H](C[C@H](CCN1CCCC(CO)C1)C(=O)NO)c1ccc(F)cc1 (stereo partly specified) | 7.00 | < 3 | > 5 |  |  |
| CO[C@H](C[C@H](CCN(C)C)C(=O)NO)c1ccc(F)cc1 | 7.02 | < 3 | > 5 |  |  |
| Cc1cc(C(=O)NCCCC[C@@H](Nc2cc(C)c(F)c(C)c2)C(=O)NO)ccc1F | 8.14 | < 3 | > 5 |  |  |
| CO[C@H](C[C@H](CCN1CCN(Cc2ccccc2)CC1)C(=O)NO)c1ccc(F)cc1 | 6.94 |  |  |  |  |
| Cc1cc(N[C@H](CCCCN)C(=O)NO)cc(C)c1F | 8.09 | < 3 | > 5 |  |  |
| Cc1cc(N[C@H](CCCCNCc2ccc(C(C)(C)C)cc2)C(=O)NO)cc(C)c1F | 8.85 | < 3 | > 5 |  |  |
| CO[C@H](C[C@H](CCN(C)CCCc1ccccc1)C(=O)NO)c1ccc(F)cc1 | 7.38 | < 3 | > 5 |  |  |
| CO[C@H](C[C@H](CCN1CCCCC1)C(=O)NO)c1ccc(F)cc1 | 6.64 |  |  |  |  |
| Cc1cc(CNCCCC[C@@H](Nc2cc(C)c(F)c(C)c2)C(=O)NO)ccc1F |  | < 3 | > 5 | Active | Active |
| CO[C@H](C[C@H](CCN(C)CCCc1ccc(F)c(C)c1)C(=O)NO)c1ccc(F)cc1 |  | < 3 | > 5 |  |  |
| Cc1cc(N[C@H](CCCCNCc2cccc(F)c2)C(=O)NO)cc(C)c1F | 9.07 | < 3 | > 5 |  |  |
| CO[C@H](C[C@H](CCN1CCN(c2ccccc2)CC1)C(=O)NO)c1ccc(F)cc1 | 6.82 |  |  |  |  |
| COc1ccc(CNCCCC[C@@H](Nc2cc(C)c(F)c(C)c2)C(=O)NO)cc1 | 9.36 | < 3 | > 5 |  |  |
| CO[C@H](C[C@H](CCN1CCNCC1)C(=O)NO)c1ccc(F)cc1 | 7.05 | < 3 | > 5 |  |  |
| CO[C@H](C[C@H](CCN(C)Cc1ccc(-c2ccc(F)c(C)c2)cc1)C(=O)NO)c1ccc(F)cc1 | 6.87 |  |  |  |  |
| Cc1cc(N[C@H](CCCCNCc2ccc(C(F)(F)F)cc2)C(=O)NO)cc(C)c1F | 9.33 | < 3 | > 5 |  |  |
| Cc1cc(N[C@H](CCCCNCc2ccccc2F)C(=O)NO)cc(C)c1F | 9.16 | < 3 | > 5 |  |  |
